{"source": "paper PMC6282495", "about": "(Clinical Pharmacology and Therapeutics, 2018)", "key": {"[1]": {"system": "whole blood neutrophil elastase (NE) activity", "assay": "Whole blood NE activity", "assay_type": "in vivo, human", "outline": "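Part II only: healthy males on 10, 25 or 40 mg once daily for 21 or 28 days, or placebo (pooled). Whole-blood NE activity was expressed as percent change from each subject's baseline, […]. The 25 and 40 mg cohorts had follow-up visits up to 1 month after leaving the unit. ANC-normalized activity was fitted with a transit-compartment maturation model in which plasma concentration inhibits entry into the first compartment via a sigmoid Hill function. Blood neutrophil half-life was fixed from literature and maximal inhibition was fixed at complete.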"}, "[2]": {"system": "activation of NSPs (NE, Pr3, and CatG) in human primary bone marrow-derived CD34+ neutrophil progenitor cells", "conditions": "cited from earlier work"}, "[3]": {"assay": "In-house data on metabolic clearance routes and plasma protein binding", "assay_type": "in vitro ADME"}, "[4]": {"assay": "Safety and tolerability in healthy subjects", "assay_type": "in vivo, human"}, "efflux transporters": {"system": "efflux transporters", "assay": "In-house data on efflux transporter substrate status", "assay_type": "in vitro ADME"}, "Population PK model": {"assay": "Population PK model", "assay_type": "in vivo, human", "outline": "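Pooled Part I and II plasma concentrations (5–65 mg single doses; 10–40 mg once daily) were fitted with a three-compartment model. It had first-order absorption with lag, a dose-dependent bioavailability power model (relative bioavailability at 5 mg fixed to 1), and volumes per kg bodyweight. Slow peripheral volume and bioavailability were allowed to change between first dose and steady state. Interindividual variability was on Vc, CL, Frel, ka and Alag, with additive log-scale error. Estimates carry 90% CI, with visual predictive checks from 1,000 simulations.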"}, "[5]": {"assay": "AZD7986 plasma pharmacokinetics", "assay_type": "in vivo, human", "outline": "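Healthy male subjects received oral AZD-class test compound. In Part I, single doses of 5–65 mg were given to cohorts of nine, three of them on placebo, with plasma sampled up to 96 h. In Part II, 10, 25 or 40 mg were given once daily for 21 or 28 days, with sampling up to 24 h after the first dose and 96 h after the last. Steady state was checked from predose levels on Days 18–20 and 21/28. Parameters came from noncompartmental analysis.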"}, "[6]": {"conditions": "cited from earlier work"}, "DPP1": {"system": "DPP1", "conditions": "once daily, 21 days of dosing; cited from earlier work"}, "NSP activity": {"system": "NSP activity", "conditions": "21 days of dosing; cited from earlier work"}, "[7]": {"conditions": "between first dose and steady state"}}, "note": "“Also recorded” adds a separate entry of the source. Read-outs that look alike come from different tables or passages of the source.", "data": [{"compound": "Cn1c(=O)oc2ccc(-c3ccc(C[C@@H](C#N)NC(=O)[C@@H]4CNCCCO4)cc3)cc21", "note": "[AZD7986]", "values": [{"measurement": "Observed reduction of whole blood NE activity, on average", "setting": "[1]; 40 mg dose group, 28 days once daily", "result": "more than 50%"}, {"measurement": "Recovery of NE activity after cessation of dosing", "setting": "[1]; 25 and 40 mg cohorts, follow-up visits", "result": "recovers once treatment is stopped"}, {"measurement": "IIV IC50, interindividual variability in IC50", "setting": "[1]; PK-PD model", "result": 33.3, "unit": "%"}, {"measurement": "nH, Hill coefficient", "setting": "[1]; PK-PD model, Imax fixed to 1 (100%)", "result": 0.697}, {"measurement": "Average time to steady state of whole blood NE activity after initiation of dosing", "setting": "[1]; implied by estimated MTT, N and PK", "result": "about 25 days"}, {"measurement": "Start of response in whole blood NE activity after treatment initiation", "setting": "[1]; three active doses compared to placebo", "result": "~12", "unit": "days"}, {"measurement": "Hill coefficient", "setting": "[2]; NE, Pr3 and CatG", "result": "~0.65"}, {"measurement": "Extent of inhibition of activation of all three NSPs", "setting": "[2]; concentration-dependent", "result": "completely inhibit"}, {"measurement": "IC50", "setting": "[2]; read-out: IC50 for inhibition of NSP activation, NE, Pr3 and CatG", "result": "60 to 200", "unit": "nM"}, {"measurement": "Saturable metabolic clearance routes or plasma protein binding", "setting": "[3]", "result": "does not indicate"}, {"measurement": "Discontinuation of treatment due to skin AE of lichenoid drug eruption", "setting": "[4]; 25 mg, Day 13", "result": "One subject"}, {"measurement": "Skin findings of special interest seen in the highest dose group", "setting": "[4]; Part II, 40 mg, number of subjects", "result": "four"}, {"measurement": "Skin findings of special interest seen in subjects treated with AZD7986", "setting": "[4]; Part II, number of subjects", "result": "five of the six"}, {"measurement": "Effect on the number of neutrophils in blood", "setting": "[4]; Part II, repeated dosing", "result": "no clinically significant effect"}, {"measurement": "Clinical laboratory results, 12-lead ECGs, telemetry results", "setting": "[4]; Parts I and II", "result": "No trends were observed"}, {"measurement": "Infection risk", "setting": "[4]; Parts I and II", "result": "no signal of increased infection risk"}, {"measurement": "Serious adverse events", "setting": "[4]; Parts I and II", "result": "No serious adverse events"}, {"measurement": "Mild gingival bleeding, AZD7986 versus placebo", "setting": "[4]; gingival probing", "result": "no difference"}, {"measurement": "Overall tolerability", "setting": "[4]; single doses 5-65 mg, once daily 10-40 mg for 21 or 28 days", "result": "well tolerated"}, {"measurement": "Substrate for efflux transporters", "setting": "efflux transporters", "result": "may be a substrate for efflux transporters"}, {"measurement": "Increase in oral bioavailability", "setting": "Population PK model; between 5 and 65 mg, power model", "result": "~2", "unit": "fold"}, {"measurement": "Fsteadystate_change, percent change in bioavailability", "setting": "Population PK model; [7]", "result": 24.3, "unit": "%"}, {"measurement": "Vp,slow,steadystate_change, percent change in volume of slowly equilibrating tissue compartment", "setting": "Population PK model; [7]", "result": 34, "unit": "%"}, {"measurement": "Alag, absorption lag time", "setting": "Population PK model; population PK model estimate", "result": 0.159, "unit": "h"}, {"measurement": "CL, apparent clearance from central compartment", "setting": "Population PK model; population PK model estimate", "result": 12.0, "unit": "L/h"}, {"measurement": "IIV Alag, interindividual variability in Alag", "setting": "Population PK model; population PK model estimate", "result": 21.3, "unit": "%"}, {"measurement": "IIV CL, interindividual variability in CL", "setting": "Population PK model; population PK model estimate", "result": 22.2, "unit": "%"}, {"measurement": "IIV Frel, interindividual variability in Frel", "setting": "Population PK model; population PK model estimate", "result": 18.2, "unit": "%"}, {"measurement": "IIV Vc, interindividual variability in Vcentral", "setting": "Population PK model; population PK model estimate", "result": 53.6, "unit": "%"}, {"measurement": "IIV ka, interindividual variability in ka", "setting": "Population PK model; population PK model estimate", "result": 28.8, "unit": "%"}, {"measurement": "Qfast, apparent intercompartmental clearance between plasma and rapidly equilibrating tissues", "setting": "Population PK model; population PK model estimate", "result": 122, "unit": "L/h"}, {"measurement": "Qslow, apparent intercompartmental clearance between plasma and slowly equilibrating tissues", "setting": "Population PK model; population PK model estimate", "result": 14.7, "unit": "L/h"}, {"measurement": "Vc, apparent volume per kg bodyweight of central plasma compartment", "setting": "Population PK model; population PK model estimate", "result": 0.368, "unit": "L/kg"}, {"measurement": "Vp,fast, apparent volume per kg bodyweight of rapidly equilibrating tissue compartment", "setting": "Population PK model; population PK model estimate", "result": 2.45, "unit": "L/kg"}, {"measurement": "ka, absorption rate constant", "setting": "Population PK model; population PK model estimate", "result": 0.809, "unit": "h⁻¹"}, {"measurement": "Fslope, slope parameter for bioavailability vs. dose power model", "setting": "Population PK model; relative to 5 mg single dose", "result": 0.228}, {"measurement": "Vp,slow, apparent volume per kg bodyweight of slowly equilibrating tissue compartment", "setting": "Population PK model; single dose, population PK model estimate", "result": 1.97, "unit": "L/kg"}, {"measurement": "half-life", "setting": "[5]; male, human, plasma, po, Terminal half-life, after a single oral dose", "result": "20 to 26", "unit": "h"}, {"measurement": "Time of maximum plasma levels (Cmax) after dosing", "setting": "[5]; oral dosing, healthy subjects", "result": "0.5 to 1.5", "unit": "h"}]}, {"compound": "CC[C@@H](/C=C/C(=O)N1CCc2ccccc21)NC(=O)C1(N)CCOCC1", "note": "[GSK2793660]", "values": [{"measurement": "half-life", "setting": "[6]; administered once daily", "result": 1.5, "unit": "h"}, {"measurement": "Cases of skin desquamation", "setting": "[6]", "result": "seven"}, {"measurement": "Downstream effect reported on skin", "setting": "[6]", "result": "epidermal desquamation on palmar and plantar surfaces"}, {"measurement": "DPP1 inhibition in whole blood", "setting": "DPP1", "result": "sustained inhibition; also recorded: sustained, near‐complete"}, {"measurement": "Effect on NSP activity", "setting": "NSP activity", "result": "no clear effect"}]}]}
